# Screen size: about 360,000 compounds; about 1,700 (0.47%) were called active.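 The calls were made as follows: active = inhibition above its plate's cutoff, the mean of tested wells on that plate plus 3 SD (cut at about 29% in these data); inactive = the rest.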 The full list was thinned out, with actives kept by preference.
# Target: Melanocortin receptor 4 (Homo sapiens) (UniProt P32245)
# Assay: blockers of MC4R Gs-cAMP response – cell-based, TR-FRET, antagonist arm of biased-ligand search, primary screen (AID 540295);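 also: 0% = Melanotan II alone and 100% = Melanotan II plus saturating MCL0020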
# Settings: MC4R-expressing cells, MTII-stimulated cAMP, LANCE TR-FRET; at 6.5 µM; active compounds read high
# Summary of the method: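 System: U2OS cells stably expressing human melanocortin 4 receptor (MC4R). Reagent: Melanotan II challenge after compound preincubation. Doses: 6.5 µM. Times: 30-min compound, 1-h challenge, 1-h detection, room temperature. Measured by: TR-FRET with Eu-cAMP and labeled anti-cAMP, 671 nm. Replicates: singlicate.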
# Chain of Melanocortin receptor 4 (Homo sapiens) (P32245 whole entry, looked up): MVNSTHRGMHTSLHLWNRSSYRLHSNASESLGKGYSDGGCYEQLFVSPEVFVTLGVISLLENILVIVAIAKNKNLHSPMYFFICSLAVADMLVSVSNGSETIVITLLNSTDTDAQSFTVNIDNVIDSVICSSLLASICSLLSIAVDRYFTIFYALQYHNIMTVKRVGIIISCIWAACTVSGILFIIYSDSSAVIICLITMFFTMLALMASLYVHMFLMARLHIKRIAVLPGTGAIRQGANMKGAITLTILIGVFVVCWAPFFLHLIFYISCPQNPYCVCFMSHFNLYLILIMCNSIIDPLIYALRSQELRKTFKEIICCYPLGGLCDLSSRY
row,SMILES,inhibition
1,COc1cc(OC)cc(C2(C#N)CCN(C)CC2)c1,17% (inactive)
2,Cc1cccc(N2C(=O)NC(=O)/C(=C\c3cnn(-c4ccccc4)c3)C2=O)c1,35.2% (active)
3,CC(C)c1c(CN(C)C(C)Cc2ccccc2)n(C)n(-c2ccccc2)c1=O (stereo not given),10.7% (inactive)
4,CCN1CCN(c2ccc([N+](=O)[O-])cc2C#N)CC1,-10.7% (inactive)
5,Cc1c(C(=O)O)cccc1-n1c(C)cc(/C=C2\C(=O)NC(=O)N(c3ccc4c(c3)OCO4)C2=O)c1C,5.16% (inactive)
6,O=C(NC(=S)N1C[C@H]2C[C@H](C1)c1cccc(=O)n1C2)c1ccc(F)cc1,7.13% (inactive)
7,c1ccc(CCNC2CCCCCC2)cc1,17.4% (inactive)
8,O=C(N/N=C/c1c(O)n(C2CC2)c(=S)[nH]c1=O)c1ccccc1Cl,20.1% (inactive)
9,COc1cccc(N2C(=O)NC(=O)/C(=C\c3ccc([N+](=O)[O-])s3)C2=O)c1,28.6% (active)
10,CC(=O)c1c(O)n(C2CCCCCC2)c(=O)[nH]c1=O,2.26% (inactive)
